In all, about 220,000 compounds went through this assay and about 390 (0.18%) were called active. The entries come from a sample that favours actives as a whole. Unmarked numbers belong to inactive results.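 The calls were made as follows: active = activation above its plate's cutoff, the mean activation of test wells on that plate plus 3 SD (cut at about 19% in these data); inactive = the rest.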
system: transient receptor potential cation channel N1 (TRPN1/NompC), Danio rerio; assay: TRPN1 activation via calcium influx – cell-based, HEK293, calcium fluorescence, zebrafish, primary screen (AID 1424); settings: HEK293 zebrafish TRPN1-YFP, Fluo-8 calcium fluorescence; at 3 µM; active compounds read high; 100% = response to 87 µM carbachol;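 also: 0% = DMSO alone and 100% = 87 µM carbachol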
Summary of the method: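 Material: zebrafish TRPN1-YFP in HEK293 cells; Doses: single test compound dose, 3 µM nominal, 0.3% DMSO; Timing: dye loading 1 h at 37 °C, then 30 min room temperature; Technique: intracellular calcium fluorescence with Fluo-8; Benchmarks: high carbachol 87 µM, low DMSO alone.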

Row | Structure (SMILES) | activation
1 | CCc1cccc(C)c1NC(=O)COC(=O)Cc1ccsc1 | -0.93%
2 | COc1ccc(N2C(=O)c3cccc4cccc(c34)C2=O)nn1 | -0.39%
3 | Cc1cc(C)cc(OCC(=O)O/N=C(\N)Cc2ccc([N+](=O)[O-])cc2)c1 | -1.73%
4 | CCOC(=O)CC1C(=O)NCCN1c1nc2c(C)cccn2c(=O)c1/C=C1\SC(=S)N(C(C)CC)C1=O (stereo unspecified) | 23.3% (active)
5 | C/C=N/N(c1ccccc1)c1ccccc1 | 0.69%
6 | O=c1c(Cl)c(NCc2ccc(F)cc2Cl)cnn1C12CC3CC(CC(C3)C1)C2 | 0.56%
7 | COc1ccc(N2C(=O)c3ccccc3NC2c2ccc(OC)c(CN3CCOCC3)c2)cc1 (stereo unspecified) | 0.64%
8 | O=C1NCC(=O)N(Cc2ccccc2)/C1=C/c1ccccc1 | 0.65%
9 | C=CCNC(=O)c1ccccc1NC(=O)c1ccc(Cl)c(S(=O)(=O)Nc2cccc(C)c2C)c1 | 1.27%
10 | Cc1nc2sc(C(=O)c3ccccc3)c(N)c2c2c1CCCC2 | -0.99%
11 | COCCCNC(=O)CNC(=S)N(Cc1cc(OC)c(OC)c(OC)c1)C1CCCC1 | 0.25%
12 | CCCCCc1ccc(-c2ccc(OCC)cc2)nc1 | 1.46%
13 | Cc1ccc(NC(=O)Nc2nnc(-c3ccncc3)s2)cc1 | 20.7% (active)
14 | NC(=O)CC[C@@H]1NC(=O)[C@@H]2CCCN2C(=O)c2cc([N+](=O)[O-])cc(F)c2NCCC[C@@H](C(N)=O)NC1=O | 1.08%
15 | CC1C(=O)NC(=O)C1c1ccccc1 (stereo unspecified) | 0.95%
16 | COc1ccc(C(=O)NC(=S)NNC(=O)c2c(-c3ccccc3)noc2C)cc1 | 44% (active)
17 | CC(C)(C)c1cnnn1-c1ccc([N+](=O)[O-])cc1 | 1.54%
18 | NS(=O)(=O)c1ccc(NC(=O)COC(=O)c2ccc(Cl)nc2)cc1 | 1.46%
19 | O=C(CNCc1ccc(Cl)cc1)Nc1cccc(C(=O)O)c1 | 0.21%
20 | Cc1nc(S(=O)(=O)c2ccc(Br)cc2)nc2c1CCC2 | 0.17%
21 | COC(=O)/C(C#N)=C/c1occc1C | 1.02%
22 | CCN(CC)C(=O)CC1(c2ccccc2OC)CCOC(C(C)C)C1 (stereo unspecified) | -0.7%
23 | O=C(COC(=O)c1c2c(nc3ccccc13)/C(=C\c1cccs1)CCC2)Nc1ccccc1Cl | -1.63%

Row | Structure (SMILES) | activation
24 | CC(=O)Nc1ccccc1C(=O)C(=O)Nc1ccc(F)cc1 | 0%
25 | COc1ccccc1CSc1ncc(-c2ccc([N+](=O)[O-])cc2)[nH]1 | -2.17%
26 | CN(C)C=NC(=O)c1cccn1-c1ncc(C(F)(F)F)cc1Cl | -0.1%
27 | O=c1[nH]c2c(c(=O)n1Cc1ccccc1)CCC2 | -0.42%
28 | COc1cccc(NC(=O)COC(=O)CCOc2ccccc2OC)c1 | -1.34%
29 | O=C(/C=C/c1cccs1)NCc1cccnc1 | 0.53%
30 | Cc1cccc(C)c1Nc1c(-c2ccccc2O)nc2ncccn12 | 1.43%
31 | COc1ccc(OCCCn2cccc2/C=C2/C(=N)N3OC(C)=CC3=NC2=O)cc1 | 1.04%
32 | COc1ccc(C(=O)NC(=S)NNC(=O)CCc2ccccc2)cc1 | 12%
33 | COc1cc(OC)cc(C(=O)N[C@H](C(=O)Nc2nc3ccccc3[nH]2)C(C)C)c1 | -2.24%
34 | Cc1ccc(O)c(NC(=S)NC(=O)COc2ccc(Br)cc2)c1 | 30.4% (active)
35 | Cc1cccn2c(=O)c(/C=C3\SC(=S)N(CC(C)C)C3=O)c(NCCCOC(C)C)nc12 | 1.73%
36 | CC(C)n1c(NCc2c[nH]c3ccccc23)nc2ccccc21 | -0.19%
37 | Cc1cc(Nc2ccc(Cl)cc2)nc(N2CCOCC2)n1 | -0.78%
38 | Cc1cc2nc3c(=O)n(Cc4ccccc4)c(=O)[nH]c3nc2cc1N | 37.4% (active)
39 | Cc1ccc(N2C(=O)CC(N3CCSCC3)C2=O)c(C)c1 (stereo unspecified) | 40.3% (active)
40 | COc1cc(/C=C(\C#N)c2nc3c(s2)CC(C)CC3)ccc1O (stereo unspecified) | 9.23%
41 | CCOc1ccc(NC(=O)c2ccccc2NS(C)(=O)=O)cc1 | 0.2%
42 | COc1ccc(OC)c(-c2c(=O)n(OCc3ccccc3Br)c3ccccc3[n+]2[O-])c1 | -1.72%
43 | COc1cc(NC(=S)NCCSc2ccc(C)cc2)cc(OC)c1 | -3.08%
44 | COc1cc(OC)c(C(=O)NC2CC(C)(C)NC(C)(C)C2)cc1OC | 2.05%
45 | CCOC(=O)c1c(C)oc(C)c(C(=O)OCC)c1=O | 1.29%
46 | Cn1ccs/c1=N\S(=O)(=O)c1ccc(C(C)(C)C)cc1 | 1.16%
